≈ marks a conversion by molar mass, not a printed value.
Columns and labels:
[1] = Apparent permeability of the compound in phosphate buffer at pH 7.4 by PAMPA; assay type: physicochemical
HEK293 = assay: Growth inhibition of HEK293 cells after 2 days by MTT assay; assay type: cell-based; conditions: Homo sapiens, HEK293, 48 h
[2] = system: Human immunodeficiency virus 1; assay: Antiviral activity against HIV-1 NL4.3 infected in human TZM-b1 cells pretreated for 1 hr followed by viral infection measured after 2 days by CPRG assay; assay type: functional, cell-based; conditions: Human immunodeficiency virus 1, NL4.3, TZM-b1
[3] = Selectivity index, ratio of IC50 for BAEC cells to IC50 for human MCF7 cells; assay type: functional
[4] = Selectivity index, ratio of IC50 for HEK293 cells to IC50 for human Ramos cells; assay type: functional
[5] = Growth inhibition of BAEC after 2 days by MTT assay; assay type: cell-based; conditions: Bos taurus, 48 h
[6] = Selectivity index, ratio of IC50 for BAEC cells to IC50 for human Ramos cells; assay type: functional
[7] = Selectivity index, ratio of IC50 for HEK293 cells to IC50 for human HT-29 cells; assay type: functional
[8] = Selectivity index, ratio of IC50 for HEK293 cells to IC50 for human MCF7 cells; assay type: functional
MCF7 = assay: Growth inhibition of human MCF7 cells after 2 days by MTT assay; assay type: functional, cell-based; conditions: MCF7, 48 h
HT-29 [9] = assay: Growth inhibition of human HT-29 cells after 2 days by MTT assay; assay type: functional, cell-based; conditions: HT-29, 48 h
[10] = Cytotoxicity against human TZM-b1 cells by XTT assay; assay type: cell-based; conditions: read-out: LD50 (the source's name)
Ramos = assay: Growth inhibition of human Ramos cells after 2 days by MTT assay; assay type: functional, cell-based; conditions: 48 h
[11] = Selectivity index, ratio of IC50 for BAEC cells to IC50 for human HT-29 cells; assay type: functional
HT-29 [12] = assay: Down regulation of hTERT expression in human HT-29 cells assessed as hTERT expression level at 5 uM after 48 hrs by RT-qPCR analysis relative to control; assay type: functional
How it was run: (§1)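 HT-29 cells were incubated 48 h with compound, with DMSO as the vehicle control and resveratrol as the positive control. Total RNA was extracted, reverse-transcribed to cDNA, and hTERT or c-Myc quantified by RT-qPCR. Expression was normalized to β-actin and given as % of the DMSO control (100%). At least three measurements per case; mean ± SEM; one-sample t-test.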

HT-29 [13] = assay: Down regulation of c-Myc expression in human HT-29 cells assessed as c-Myc expression level at 5 uM after 48 hrs by RT-qPCR analysis relative to control; assay type: functional; how it was run: as §1
[14] = Metabolic stability in human liver microsomes at 50 uM measured after 60 mins in presence of NADPH generating system by LC-UV-MS method; assay type: ADME, microsome; conditions: read-out: Stability
HT-29 [15] = assay: Down regulation of hTERT expression in human HT-29 cells assessed as hTERT expression level at 1 uM after 48 hrs by RT-qPCR analysis relative to control; assay type: functional; how it was run: as §1
[16] = Aqueous solubility of the compound in water at 1 mg after 24 to 36 hrs by LC-MS/MS analysis; assay type: physicochemical
HT-29 [17] = assay: Down regulation of c-Myc expression in human HT-29 cells assessed as c-Myc expression level at 1 uM after 48 hrs by RT-qPCR analysis relative to control; assay type: functional; how it was run: as §1
HT-29 [18] = assay: Down regulation of hTERT expression in human HT-29 cells assessed as hTERT expression level at 20 uM after 48 hrs by RT-qPCR analysis relative to control; assay type: functional; how it was run: as §1
HT-29 [19] = assay: Down regulation of c-Myc expression in human HT-29 cells assessed as c-Myc expression level at 20 uM after 48 hrs by RT-qPCR analysis relative to control; assay type: functional; how it was run: as §1

SMILES | Papp [1] | IC50 (HEK293) | IC50 [2] | Ratio IC50 [3] | Ratio IC50 [4] | IC50 [5] | Ratio IC50 [6] | Ratio IC50 [7] | Ratio IC50 [8] | IC50 (MCF7) | IC50 (HT-29 [9]) | CC50 [10] | IC50 (Ramos) | Ratio IC50 [11] | Activity (HT-29 [15]) | Activity (HT-29 [17]) | further results
Cn1c(=O)c2c(ncn2C)n(C)c1=O [CAFFEINE] | < 0.1 ×10⁻⁶ cm/s | – | – | – | – | – | – | – | – | – | – | – | – | – | – | – | –
O=C(O)c1ccc(-c2ccc(/C=C3\SC(=S)N(CCc4ccc(Cl)c(Cl)c4)C3=O)o2)cc1O | – | 29 µM | 4.8 µM | <0.86 | <0.29 | 86 µM | <0.86 | <0.29 | <0.29 | > 100 µM | > 100 µM | > 50 µM | > 100 µM | <0.86 | – | – | –
O=C1/C(=C/c2ccc(-c3cc(C(F)(F)F)ccc3Cl)o2)SC(=S)N1Cc1ccc(Cl)cc1 | – | 4.2 µM | 6.9 µM | 2.12 | 1.1 | 2.4 µM | 0.63 | 0.51 | 3.72 | 1.13 µM | 8.3 µM | > 50 µM | 3.8 µM | 0.29 | – | – | Activity (HT-29 [12]): 53%; Activity (HT-29 [13]): 100%
C[C@]12CC[C@H]3[C@@H](CCC4=CC(=O)CC[C@@]43C)[C@@H]1CC[C@@H]2O [TESTOSTERONE] | – | – | – | – | – | – | – | – | – | – | – | – | – | – | – | – | remaining at 1 h, 50 µM [14]: 76.2%
O=C1N=C(N2CCOCC2)S/C1=C\c1ccc(-c2ccc(C(=O)O)c(O)c2)o1 | 1.28 ×10⁻⁶ cm/s | 53 µM | 13.4 µM | 3.62 | 16.9 | 76 µM | 24.2 | 23.04 | 2.52 | 21 µM | 2.3 µM | > 50 µM | 3.14 µM | 33.04 | 51% | 60% | solubility [16]: 9.7 µM (≈ 3.88 µg/mL); remaining at 1 h, 50 µM [14]: 98.7%
O=C1N=C(NCCc2ccc(Cl)c(Cl)c2)S/C1=C\c1ccc(-c2ccc(C(=O)O)c(O)c2)o1 | – | > 100 µM | 1.8 µM | – | – | > 100 µM | – | – | – | > 100 µM | > 100 µM | > 50 µM | > 100 µM | – | – | – | –
CCc1ccc(CCNC2=NC(=O)/C(=C/c3ccc(-c4ccc(C(=O)O)c(O)c4)o3)S2)cc1 | – | 3.4 µM | 1 µM | 4.44 | 0.09 | 20 µM | 0.54 | 0.13 | 0.76 | 4.5 µM | 26 µM | > 50 µM | 37 µM | 0.77 | – | – | Activity (HT-29 [18]): 56%; Activity (HT-29 [19]): 67%
Oc1ccc(/C=C/c2cc(O)cc(O)c2)cc1 [RESVERATROL] | – | 17 µM | – | – | – | 57 µM | – | – | – | 34 µM | 137 µM | – | 37 µM | – | 28% | 47% | –
O=C1/C(=C/c2ccc(-c3cc(C(F)(F)F)ccc3Cl)o2)SC(=S)N1Cc1ccc(F)cc1 | – | 2.4 µM | 17.3 µM | 1.83 | 0.59 | 2.2 µM | 0.53 | 0.52 | 2 | 1.2 µM | 4.6 µM | > 50 µM | 4.1 µM | 0.48 | 37% | 69% | –
O=C1N=C(Nc2ccc(F)c(Cl)c2)S/C1=C\c1ccc(-c2ccc(C(=O)O)c(O)c2)o1 | 1.58 ×10⁻⁶ cm/s | 12 µM | 1 µM | 1.92 | 3.9 | 25 µM | 8 | 10.91 | 0.92 | 13 µM | 1.1 µM | > 50 µM | 3.1 µM | 22.72 | 53% | 60% | solubility [16]: 11.8 µM (≈ 5.41 µg/mL); remaining at 1 h, 50 µM [14]: 99.1%
Cc1nnc(C(=O)NC(C)(C)c2nc(C(=O)NCc3ccc(F)cc3)c(O)c(=O)n2C)o1 [RALTEGRAVIR] | – | – | 0.021 µM | – | – | – | – | – | – | – | – | > 50 µM | – | – | – | – | –
CC(C)NCC(O)COc1cccc2ccccc12 (stereo not drawn) [PROPRANOLOL] | 9.68 ×10⁻⁶ cm/s | – | – | – | – | – | – | – | – | – | – | – | – | – | – | – | –
